Laboratory results from ChEMBL document CHEMBL1145348, “Synthesis and biochemical evaluation of a range of potent benzyl imidazole-based compounds as potential inhibitors of the enzyme complex 17alpha-hydroxylase/17,20-lyase (P450(17alpha))” (Bioorg Med Chem Lett, 2006).

How the values were obtained:
[1] = target: T1, Steroid 17-alpha-hydroxylase/17,20 lyase (Rattus norvegicus, UniProt P11715); assay: Inhibition of rat microsomal 17-alpha-hydroxylase component of P450-17alpha
T1 sequence (P11715 whole entry): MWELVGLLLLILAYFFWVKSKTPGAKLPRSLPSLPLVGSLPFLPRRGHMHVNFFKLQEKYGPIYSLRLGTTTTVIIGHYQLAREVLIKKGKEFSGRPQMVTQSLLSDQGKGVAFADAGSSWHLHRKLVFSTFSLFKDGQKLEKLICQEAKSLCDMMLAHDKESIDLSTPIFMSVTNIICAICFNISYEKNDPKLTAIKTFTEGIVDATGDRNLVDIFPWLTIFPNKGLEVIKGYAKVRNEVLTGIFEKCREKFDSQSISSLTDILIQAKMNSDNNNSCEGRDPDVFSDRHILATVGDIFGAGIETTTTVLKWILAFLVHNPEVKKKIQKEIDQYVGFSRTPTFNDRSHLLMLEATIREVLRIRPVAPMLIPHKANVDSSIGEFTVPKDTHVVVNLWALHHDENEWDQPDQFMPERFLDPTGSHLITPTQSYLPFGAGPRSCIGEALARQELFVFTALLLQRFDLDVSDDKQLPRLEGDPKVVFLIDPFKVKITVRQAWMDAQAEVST
Outline: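 Microsomal enzyme (final 0.16 mg/mL) preincubated mixture at 37 °C, 15 min reaction in 50 mM sodium phosphate pH 7.4 with NADPH generating system and radiolabelled progesterone (1.5 μM); inhibitor in ethanol. Ether extraction, TLC (DCM/ethyl acetate 7:3) with carrier steroids, ³H counting against uninhibited controls. IC50 from ≥5 concentrations in triplicate by linear regression of inhibition versus log[I].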

[2] = target: T1, Steroid 17-alpha-hydroxylase/17,20 lyase; assay: Inhibition of rat microsomal 17,20-lyase component of P450-17alpha
Outline: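 Rat testicular microsomes (final 0.23 mg/mL protein) incubated at 37 °C for 30 min in 50 mM sodium phosphate pH 7.4 with NADPH generating system and radiolabelled 17α-hydroxyprogesterone (1 μM), inhibitor added in ethanol. Ether extraction, TLC (DCM/ethyl acetate 4:1) with carrier steroids, ³H scintillation counting versus no-inhibitor controls. IC50 from five or more concentrations in triplicate, linear regression of inhibition versus log[I].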

SMILES | IC50 [1] [µM] | IC50 [2] [µM]
FC(F)(F)c1cc(Cn2ccnc2)cc(C(F)(F)F)c1 | 245 | 19.5
c1ccc(Cn2ccnc2)cc1 [BENZYLIMIDAZOLE] | 215 | 39.1
Fc1ccc(Cn2ccnc2)cc1 | 86.6 | 18.4
Fc1cc(F)cc(Cn2ccnc2)c1 | 83.1 | 11.8
CC(=O)N1CCN(c2ccc(OCC3COC(Cn4ccnc4)(c4ccc(Cl)cc4Cl)O3)cc2)CC1 (configuration not stated) [KETOCONAZOLE] | 3.76 | 1.66
Clc1ccc(Cn2ccnc2)cc1Cl | 12.2 | 2.07
Oc1ccc(Cn2ccnc2)cc1 | 72.1 | 8.22

More lines, in order of falling IC50 [1], values ahead:

IC50 [1] [µM] | IC50 [2] [µM] | SMILES
70.7 | 9.6 | Fc1ccc(Cn2ccnc2)cc1F
53.4 | 6.76 | Brc1ccc(Cn2ccnc2)cc1
50.6 | 8.81 | Cc1ccc(Cn2ccnc2)cc1
40.3 | 7.67 | N#Cc1ccc(Cn2ccnc2)cc1
31.6 | 2.81 | Clc1ccc(Cn2ccnc2)cc1
25.9 | 3.16 | Brc1cc(Br)cc(Cn2ccnc2)c1
25.4 | 7.17 | O=[N+]([O-])c1ccc(Cn2ccnc2)cc1
22.6 | 3.34 | Clc1cc(Cl)cc(Cn2ccnc2)c1
10.1 | 1.58 | Ic1ccc(Cn2ccnc2)cc1
